The source made the active and inactive calls. No cut-off for these calls is given here.
Key:
[1] = Inhibition of amyloid beta (1 to 40) fibril formation at 10 uM after 8 days by thioflavin T fluorescent dye assay
[2] = Inhibition of amyloid beta (1 to 40) fibril formation at 10 uM after 8 days by thioflavin T fluorescent dye assay
Summary of the method: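 Compound at 10 µM was co-incubated for eight days with Aβ40 (50 µM) in the presence of thioflavin T. Dye fluorescence was read at 485 nm and expressed as percent of the control assay with Aβ40 alone.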

Mus musculus = species on record: Mus musculus; assay: Binding affinity to beta amyloid plaque in triple transgenic alzheimer disease mouse model hippocampus at 100 uM after 90 mins by fluorescence microscopy; format: tissue-based
Summary of the method: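 Plaque labeling was read from the compound's native fluorescence with fluorescein optics. Plaques were confirmed by thioflavin S staining of adjacent sections. Controls were age-matched wild-type sections, untreated sections and DAPI counterstain.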

[3] = Induction of amyloid beta 40 fibril disassembly at 1:2 compound:amyloid-beta ratio
Summary of the method: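 Fresh preformed Aβ40 fibrils were incubated at 37 °C with compound at a compound/Aβ ratio of 1/2. Disassembly was followed by the change in thioflavin T fluorescence.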

| inhibition [2] | also measured | Compound |
| --- | --- | --- |
|  | inhibition [1]: inactive | C#CCNC(=O)CCCCC1CCSS1 (racemic) |
| 50% |  | COc1ccc2c(c1)CN1c3ccc(OC)cc3CN2C1CCCCCCCn1cc(COC(=O)Nc2ccc3cc4ccc(NC(C)=O)cc4nc3c2)nn1 |
| 50% |  | C#CCNCCC(=O)Nc1ccc2cc3ccc(NC(C)=O)cc3nc2c1 |
| 50% |  | CC(=O)Nc1ccc2cc3ccc(NC(=O)Cn4cc(CNC(=O)CCCCC5CCSS5)nn4)cc3nc2c1 (centres undefined) |
| 50% | Activity (Mus musculus): Active | COc1ccc2c(c1)CN1c3ccc(OC)cc3CN2C1CCCCCCCn1cc(CNCCC(=O)Nc2ccc3cc4ccc(NC(C)=O)cc4nc3c2)nn1 |
| 50% |  | CC(=O)Nc1ccc2cc3ccc(NC(=O)CN=[N+]=[N-])cc3nc2c1 |
|  | Activity [3]: 60% | O=C(O)CCCCC1CCSS1 (centres undefined) |
| 80% | Activity [3]: 90% | COc1cc(/C=C/C(=O)CC(=O)/C=C/c2ccc(O)c(OC)c2)ccc1O |
|  | inhibition [1]: inactive | COc1ccc2c(c1)CN1c3ccc(OC)cc3CN2C1CCCCCCCN=[N+]=[N-] |
| 50% |  | CC(=O)Nc1ccc2cc3ccc(NC(=O)CCNC(=O)CCCCC4CCSS4)cc3nc2c1 (centres undefined) |
| 50% |  | CC(=O)Nc1ccc2cc3ccc(NC(=O)CCN)cc3nc2c1 |
| Active |  | C#CCOC(=O)Nc1ccc2cc3ccc(NC(C)=O)cc3nc2c1 |

Reference: ChEMBL document CHEMBL1759946, “Proflavine derivatives as fluorescent imaging agents of amyloid deposits” (Bioorg Med Chem Lett, 2011)
